Sampled rows, rich in hits. Any-hit rate of the full collection: about 1.8%.
GalR3 antag – human GalR3 antagonism. HEK293 GalR3-CNG cAMP membrane potential fluorescence; galR3 body fused to GalR1 C-terminus. O60755. inhibition, % at 3 µM. actives 0.44% (n = 360,000);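 active = inhibition above the screen-wide average plus 3 SD, cut at about 13% in these data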;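 note: forskolin and galanin both at EC90 stimulate the cells; cAMP rise reported by CNG channel membrane potential dye signal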
Target sequence (O60755 1-299 limits assumed): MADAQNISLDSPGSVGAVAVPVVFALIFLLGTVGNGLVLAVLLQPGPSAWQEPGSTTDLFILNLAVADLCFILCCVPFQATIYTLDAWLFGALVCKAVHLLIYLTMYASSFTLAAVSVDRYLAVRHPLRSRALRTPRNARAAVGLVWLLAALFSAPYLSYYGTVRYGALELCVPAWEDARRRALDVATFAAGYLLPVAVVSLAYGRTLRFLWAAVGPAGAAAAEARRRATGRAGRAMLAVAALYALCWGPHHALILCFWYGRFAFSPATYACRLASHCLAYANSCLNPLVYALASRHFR
Jurkat NFkB inh – inhibitors of the PMA/ionomycin-induced NF-kB reporter in Jurkat cells; PMA/ionomycin-induced NF-kB luciferase reporter, luminescence; inhibition, % at 4 µM; actives 0.53% (n = 330,000); in the data active = inhibition above about 50%
NR2E3 ag-1 – activates human NR2E3 receptor; Q9Y5X4; CHO-S Gal4-NCOR/VP16-NR2E3 two-hybrid, luciferase; inhibition of corepressor binding, % at 3.98 µM; actives 0.35% (n = 360,000);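 active = inhibition above the mean of all tested compounds plus 3 SD, cut at about 70% in these data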;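 note: higher means lower luciferase signal from less NR2E3 corepressor binding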
Target sequence (Q9Y5X4 whole entry, looked up, the tested form may be a part): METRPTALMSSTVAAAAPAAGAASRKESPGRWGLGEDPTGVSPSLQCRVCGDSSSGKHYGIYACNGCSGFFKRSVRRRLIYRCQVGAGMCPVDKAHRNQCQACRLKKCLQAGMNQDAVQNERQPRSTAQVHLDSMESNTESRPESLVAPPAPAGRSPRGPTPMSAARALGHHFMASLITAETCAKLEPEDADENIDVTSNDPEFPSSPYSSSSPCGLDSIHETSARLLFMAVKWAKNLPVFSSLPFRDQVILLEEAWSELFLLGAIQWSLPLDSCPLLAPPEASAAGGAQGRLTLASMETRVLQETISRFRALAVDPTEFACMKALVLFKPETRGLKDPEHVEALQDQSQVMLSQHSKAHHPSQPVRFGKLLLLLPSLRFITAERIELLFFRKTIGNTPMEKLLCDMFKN
NR2E3 ag-2 – NR2E3 (human) agonism; GST-NR2E3/biotin-RetCOR TR-FRET, 1536-well; Q9Y5X4; inhibition of corepressor binding, % at 4.78 µM; actives 0.12% (n = 320,000);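 active = percent inhibition above the cutoff of mean plus 3 SD of all tested compounds, set per screening campaign, cut at about 20% in these data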
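System: GST-NR2E3 and biotin-RetCOR proteins; probe or stimulus: 7 nM biotin-RetCOR; doses: compound at 4.8 µM, single dose; schedule: Compound–protein incubation for 5 h at 4 °C; detection: time-resolved FRET; read-out: percent inhibition; controls: biotin wells as high control, 0.6% DMSO wells as low control; format: 1536-well plates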
Gli-Sufu block – blocks Gli-Sufu signaling in a luciferase reporter; Sufu-KO-LIGHT fibroblasts, Gli luciferase reporter luminescence; inhibition, % at 5 µM; actives 0.74% (n = 340,000); AID 588413;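 active = inhibition above about 55%, limit read from the data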
697 NFkB inh – lowers PMA/ionomycin-induced NF-kB signal in 697 B cells; actives 0.33% (n = 330,000); 697 B-cell NF-kB luciferase reporter, 16 h; AID 435022; inhibition, % at 4 µM; in the data active = inhibition above about 35%
Gli-Sufu confirm – confirmation of Gli-SUFU pathway antagonists; inhibition, % at 5 µM; shares compounds with Gli-Sufu block; Sufu-KO-LIGHT cells, Gli luciferase reporter, luminescence; AID 602428; actives 40% (n = 2,500);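 active = mean inhibition at 5 µM reaching about 45%, limit read from the data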
Gli cytotox – cytotoxicity counter-screen for Gli-SUFU antagonists. shares compounds with Gli-Sufu block. Sufu-KO-LIGHT cells cytotoxicity, ATP luminescence. actives 32% (n = 2,500). AID 651994. cytotoxicity, % at 5 µM;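 active = mean cytotoxicity at 5 µM above about 25%, limit read from the data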;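 note: cells exposed to compound overnight for roughly 16 to 18 hours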
Wnt3a counter – Wnt3a reporter inhibition counter-screen. shares compounds with Gli-Sufu block. actives 20% (n = 2,500). Wnt-LIGHT cells, Wnt3a-driven luciferase reporter, luminescence. inhibition, % at 6.25 µM;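 active = mean inhibition above about 25%, limit read from the data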
NR2E3 ag confirm – NR2E3 agonism confirmed in two-hybrid assay | shares compounds with NR2E3 ag-1 | CHO-S mammalian two-hybrid NR2E3-NCOR, luciferase luminescence | inhibition, % at 3.98 µM | actives 51% (n = 2,300) | AID 624378;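 active = average inhibition above a cutoff equal to the mean inhibition of all tested compounds plus one SD, cut at about 70% in these data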
VP16 counter – reduces GAL4-VP16 reporter signal in NR2E3 counterscreen; shares compounds with NR2E3 ag-1; CHO-S GAL4-VP16 luciferase reporter, luminescence; inhibition, % at 3.98 µM; actives 29% (n = 2,300);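 active = mean inhibition above a cutoff equal to the average over all tested compounds plus one standard deviation, cut at about 70% in these data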;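 note: luciferase from a UAS reporter driven by GAL4-VP16 transactivation; higher means less reporter light so more repression of VP16 activity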
Each line names hits and unclear results; the compound was inactive in the other large screens (follow-up assays come after a bar, where shown).

COc1ccc(CNCC(O)COc2cccc3c2OC(C)(C)C3)cc1 (stereo not drawn)	Gli-Sufu block 59.5 | Gli-Sufu confirm 60.5 | Gli cytotox 27.5 | Wnt3a counter inactive | NR2E3 ag confirm inactive | VP16 counter inactive
C[C@]12CCC3C(CC=C4C[C@@H](O)CC[C@@]43C)C1CCC2[C@]1(C)CCC(=O)O1 (stereo partly drawn)	none
O=C(c1cccc(S(=O)(=O)N2CCN(c3ccccc3)CC2)c1)N1CCCC(C(F)(F)F)C1 (stereo not drawn)	none | Gli-Sufu confirm 57 | Gli cytotox inactive | Wnt3a counter inactive
CCC1(OC(=O)CN(C)C)C(=O)OCc2c1cc1n(c2=O)Cc2cc3c(N)cccc3nc2-1 (stereo not drawn)	Gli-Sufu block 64.2 (no result: GalR3 antag, Jurkat NFkB inh, NR2E3 ag-2, 697 NFkB inh) | Gli-Sufu confirm 62.5 | Gli cytotox 35.6 | Wnt3a counter inactive | NR2E3 ag confirm 83.8 | VP16 counter inactive
Cc1cc(N2CC(C)OC(C)C2)nc(C(C)C)n1 (stereo not drawn)	none | Gli-Sufu confirm inactive | Gli cytotox inactive | Wnt3a counter inactive
O=C(/C=C/c1cccc(Cl)c1)NNC(=O)c1ccncc1	none
N#Cc1ccccc1OCC(=O)NC(=O)NC1CCS(=O)(=O)C1 (stereo not drawn)	none
CC(=O)c1ccc(N2CCN(c3ncc(C(F)(F)F)cc3Cl)CC2)cc1	none
CCC1(O)C(=O)OCc2c1cc1n(c2=O)Cc2cc3c(N)cccc3nc2-1 (stereo not drawn)	NR2E3 ag-1 86.1, Gli-Sufu block 84.4 (no result: Jurkat NFkB inh, NR2E3 ag-2, 697 NFkB inh) | Gli-Sufu confirm 62.8 | Gli cytotox 48.9 | Wnt3a counter inactive | NR2E3 ag confirm 94.1 | VP16 counter inactive
Cc1cc(/C=N/n2cnnc2)c(C)n1-c1ccc(OCc2ccccc2F)cc1	Gli-Sufu block 60.4 | Gli-Sufu confirm 68.0 | Gli cytotox 26.9 | Wnt3a counter 27.3 | NR2E3 ag confirm 95.5 | VP16 counter 79.2
Cc1ccc(S(=O)(=O)N2CCN(c3ncnc4sccc34)CC2)cc1C	NR2E3 ag-1 105.2 (no result: NR2E3 ag-2) | Gli-Sufu confirm 47.2 | Gli cytotox 26.2 | Wnt3a counter 36.1 | NR2E3 ag confirm 91.2 | VP16 counter 78.9
COc1cccc(C(=O)NCC2(c3ccccc3)CCCC2)c1OC	none
COC(/C(=N/O)c1ccc(Cl)cc1)c1ccccc1 (stereo not drawn)	Gli-Sufu block 64.2 | Gli-Sufu confirm 59.6 | Gli cytotox 30.2 | Wnt3a counter 33.8 | NR2E3 ag confirm 83.3 | VP16 counter inactive
O=C(c1cc(COc2cccc(C(F)(F)F)c2)on1)N1CCC(c2ccncc2)CC1	NR2E3 ag-1 100.9 | Gli-Sufu confirm 61.5 | Gli cytotox 37.4 | Wnt3a counter inactive | NR2E3 ag confirm 98.2 | VP16 counter 79.5
CCOC(=O)Cn1c(=O)c(F)cn(Cc2ccc(OC)c([N+](=O)[O-])c2)c1=O	none (no result: NR2E3 ag-2)
Cc1nnc2nc(N)[nH]n2c1=O	none (no result: Jurkat NFkB inh, NR2E3 ag-1, NR2E3 ag-2, Gli-Sufu block, 697 NFkB inh)
O=C(Cc1cccs1)Nc1ccc(F)c(F)c1	none
NS(=O)(=O)c1ccc(CCNc2nn3c(-c4ccc(F)c(Cl)c4)cnc3s2)cc1	none (no result: Jurkat NFkB inh, NR2E3 ag-2, Gli-Sufu block, 697 NFkB inh) | NR2E3 ag confirm inactive | VP16 counter inactive
Cc1ccc(C(C)C)c(OCCn2c(=O)oc3ccccc32)c1	Gli-Sufu block 96 | Gli-Sufu confirm inactive | Gli cytotox inactive | Wnt3a counter inactive
Cc1cccc(N/C=C/c2onc(C)c2[N+](=O)[O-])c1	none | Gli-Sufu confirm inactive | Gli cytotox inactive | Wnt3a counter inactive
CNC(=S)/N=C/NOCc1ccc(Cl)cc1Cl	none | Gli-Sufu confirm inactive | Gli cytotox inactive | Wnt3a counter inactive | NR2E3 ag confirm 81.7 | VP16 counter inactive
CC(=O)c1ccc(N2CCN(C(=O)C3CCN(S(=O)(=O)c4ccc5c(c4)CC(C)N5C(C)=O)CC3)CC2)cc1 (stereo not drawn)	none
CC1(C)CC(NC(=O)c2ccccc2NS(=O)(=O)c2ccc(Br)cc2)CC(C)(C)N1	none (no result: Jurkat NFkB inh, NR2E3 ag-2, 697 NFkB inh)
Cc1cc(C)nc(SCC(=O)Nc2ccc(N3CCOCC3)c(Cl)c2)n1	NR2E3 ag-1 73.7 | Gli-Sufu confirm 45.1 | Gli cytotox inactive | Wnt3a counter inactive | NR2E3 ag confirm 88.6 | VP16 counter 79.2
Cc1nnc(NCc2ccncc2)c2ccccc12	none | Gli-Sufu confirm inactive | Gli cytotox inactive | Wnt3a counter inactive
CC(=O)c1cnc(SCc2ccc(Cl)cc2)nc1C	none
Cc1ccc(NC(=O)Cc2nn(C)c(=O)c3ccccc23)cc1F	Gli-Sufu block 66.7 | Gli-Sufu confirm 66.4 | Gli cytotox 29.2 | Wnt3a counter inactive | NR2E3 ag confirm 90.2 | VP16 counter 75.0
CC(=O)NS(=O)(=O)c1ccc(NS(=O)(=O)c2ccccc2[N+](=O)[O-])cc1	none
Cc1cc(Nc2ccccc2)nc(NCc2ccccc2)n1	NR2E3 ag-1 88.0, Gli-Sufu block 68.2 | Gli-Sufu confirm 58.5 | Gli cytotox 32.8 | Wnt3a counter 25.3 | NR2E3 ag confirm 96.4 | VP16 counter 81.0
CC(=O)N1c2ccc(S(=O)(=O)N3CCC(C(=O)N4CCN(c5cccc(C(F)(F)F)c5)CC4)CC3)cc2CC1C (stereo not drawn)	NR2E3 ag-1 99.2, Gli-Sufu block 73.5 | Gli-Sufu confirm 80.7 | Gli cytotox 34.1 | Wnt3a counter inactive | NR2E3 ag confirm 88.6 | VP16 counter 75.8
Cc1ccc2[nH]c3c(N4CCc5ccccc5C4)ncnc3c2c1	Gli-Sufu block 72.7 | Gli-Sufu confirm 77.2 | Gli cytotox 38.3 | Wnt3a counter inactive | NR2E3 ag confirm 94.5 | VP16 counter 76.7
O=C(COC(=O)C1=COCCO1)NC1CCCCC1	none
CCC(Oc1ccc(C)cc1)C(=O)Nc1ccc2c(c1)n(C)c(=O)n2C (stereo not drawn)	none (no result: NR2E3 ag-2)
CCOCCCNS(=O)(=O)c1ccccc1	none
CC1CCCC=CC2CC(OC(=O)CN(C)C)CC2C(O)C=CC(=O)O1 (stereo not drawn)	Gli-Sufu block 60.3 (no result: Jurkat NFkB inh, NR2E3 ag-2, 697 NFkB inh) | Gli-Sufu confirm 86.2 | Gli cytotox 38.0 | Wnt3a counter 88.4 | NR2E3 ag confirm 98.5 | VP16 counter inactive
